Reference: ChEMBL document CHEMBL5712085, “Inhibition of SMYD2 Sensitized Cisplatin to Resistant Cells in NSCLC Through Activating p53 Pathway” (2019)
The source made the active and inactive calls. No cut-off for these calls is given here.

How the values were obtained:
[1] = tested on: NCI-H460; experiment: Antitumor activity against human CDDP-resistant NCI-H460 cells xenografted in Balb/c mouse assessed as slight decrease in tumor growth at 40 mg/kg/day i.p; type: functional, organism-based; details: Lung, route ip
Procedure, shortened: (§1)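 Male BALB/c mice aged 7–8 weeks received NCI-H460/CDDP cells (5 × 10^6 in 100 μl PBS) subcutaneously into the right flank. At a mean tumor volume of 100 mm3, mice were randomized (n = 6 per group) to saline, inhibitor 40 mg/kg once daily i.p., CDDP 4.0 mg/kg every 3 days i.p., or the combination. Tumor growth was followed for 2 weeks.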

[2] = tested on: Mus musculus; experiment: Downregulation of p53K370me protein expression in Balb/c mouse tumor xenografted with CDDP-resistant NCI-H460 cells at 40 mg/kg/day ip by Western blot analysis; type: functional, organism-based
Procedure, shortened: (§2)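 Excised tumors came from NCI-H460/CDDP flank xenografts in male BALB/c mice (saline, inhibitor 40 mg/kg daily i.p., CDDP 4.0 mg/kg every 3 days i.p., or the combination; 2 weeks). They were stored at −80°C. Protein extracts were run on 10–15% SDS-PAGE, transferred to PVDF, probed with primary and HRP secondary antibodies, detected by ECL and normalized to β-actin.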

[3] = tested on: Mus musculus; experiment: Downregulation of p53K370me protein expression in Balb/c mouse tumor xenografted with CDDP-resistant NCI-H460 cells at 40 mg/kg/day ip by Western blot analysis in presence of cisplatin; type: functional, organism-based; procedure, shortened: as §2
[4] = tested on: NCI-H460; experiment: Antitumor activity against human CDDP-resistant NCI-H460 cells xenografted in Balb/c mouse assessed as inhibition of tumor growth at 40 mg/kg/day i.p in presence of cisplatin; type: functional, organism-based; details: Lung, route ip; procedure, shortened: as §1
[5] = tested on: NCI-H460; experiment: Cytotoxicity against human NCI-H460 cells assessed as inhibition of cell growth measured after 48 hrs by MTT assay; type: functional, cell-based; details: Lung
Procedure, shortened: (§3)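 Cells were grown in RPMI-1640 with 10% FBS, seeded at 1 × 10^5 cells/ml, left overnight and treated with a range of concentrations for 48 h. MTT (2.5 mg/ml in PBS) was added for 4 h at 37°C. Plates were centrifuged, the medium removed and the formazan dissolved in DMSO. OD was read at 570 nm.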

[6] = tested on: A549; experiment: Cytotoxicity against human A549 cells assessed as inhibition of cell growth measured after 48 hrs by MTT assay; type: functional, cell-based; details: Lung; procedure, shortened: as §3
[7] = tested on: NCI-H460; experiment: Potentiation of CDDP-induced apoptosis in human NCI-H460 cells assessed as late apoptotic cells at 2 uM measured after 48 hrs by annexin-V/PI staining based flow cytometry; type: functional, Lung
[8] = tested on: A549; experiment: Potentiation of Taxol-induced cytotoxicity in human A549 cells assessed as cell viability at 2 uM measured after 48 hrs by MTT assay; type: functional, cell-based; details: Lung
[9] = tested on: NCI-H460; experiment: Potentiation of CDDP-induced apoptosis in human NCI-H460 cells assessed as necrotic cells at 2 uM measured after 48 hrs by annexin-V/PI staining based flow cytometry; type: functional, Lung
[10] = tested on: NCI-H460; experiment: Induction of apoptosis in human NCI-H460 cells assessed as late apoptotic cells at 10 uM after 48 hrs by annexin-V/PI staining based flow cytometry (reference value: 0.02%); type: functional, Lung
[11] = tested on: NCI-H460; experiment: Potentiation of CDDP-induced apoptosis in human NCI-H460 cells assessed as viable cells at 2 uM measured after 48 hrs by annexin-V/PI staining based flow cytometry; type: functional; details: NCI-H460, Lung, read-out: Activity
[12] = tested on: NCI-H460; experiment: Induction of apoptosis in human NCI-H460 cells assessed as viable cells at 10 uM after 48 hrs by annexin-V/PI staining based flow cytometry (reference value: 98.42%); type: functional; details: NCI-H460, Lung, read-out: Activity
[13] = tested on: NCI-H460; experiment: Potentiation of CDDP-induced apoptosis in human CDDP-resistant NCI-H460 cells assessed as early apoptotic cells at 2 uM measured after 48 hrs by annexin-V/PI staining based flow cytometry; type: functional, Lung
[14] = tested on: NCI-H460; experiment: Potentiation of VCR-induced cytotoxicity in human NCI-H460 cells assessed as cell viability at 2 uM measured after 48 hrs by MTT assay; type: functional, cell-based; details: Lung
[15] = tested on: NCI-H460; experiment: Potentiation of CDDP-induced apoptosis in human CDDP-resistant NCI-H460 cells assessed as necrotic cells at 2 uM measured after 48 hrs by annexin-V/PI staining based flow cytometry; type: functional, Lung
[16] = tested on: NCI-H460; experiment: Potentiation of CDDP-induced apoptosis in human CDDP-resistant NCI-H460 cells assessed as viable cells at 2 uM measured after 48 hrs by annexin-V/PI staining based flow cytometry; type: functional; details: NCI-H460, Lung, read-out: Activity
[17] = tested on: NCI-H460; experiment: Potentiation of Taxol-induced cytotoxicity in human NCI-H460 cells assessed as cell viability at 2 uM measured after 48 hrs by MTT assay; type: functional, cell-based; details: Lung
[18] = tested on: NCI-H460; experiment: Induction of apoptosis in human NCI-H460 cells assessed as necrotic cells at 10 uM after 48 hrs by annexin-V/PI staining based flow cytometry (reference value: 1.53%); type: functional, Lung
[19] = tested on: NCI-H460; experiment: Induction of apoptosis in human NCI-H460 cells assessed as early apoptotic cells at 10 uM after 48 hrs by annexin-V/PI staining based flow cytometry (reference value: 0.02%); type: functional, Lung
[20] = tested on: NCI-H460; experiment: Induction of apoptosis in human CDDP-resistant NCI-H460 cells assessed as viable cells at 10 uM after 48 hrs by annexin-V/PI staining based flow cytometry (reference value: 95.44%); type: functional; details: NCI-H460, Lung, read-out: Activity
[21] = tested on: A549; experiment: Potentiation of VCR-induced cytotoxicity in human A549 cells assessed as cell viability at 2 uM measured after 48 hrs by MTT assay; type: functional, cell-based; details: Lung
[22] = tested on: NCI-H460; experiment: Induction of apoptosis in human CDDP-resistant NCI-H460 cells assessed as late apoptotic cells at 10 uM after 48 hrs by annexin-V/PI staining based flow cytometry (reference value: 0.03%); type: functional, Lung
[23] = tested on: NCI-H460; experiment: Potentiation of CDDP-induced apoptosis in human CDDP-resistant NCI-H460 cells assessed as late apoptotic cells at 2 uM measured after 48 hrs by annexin-V/PI staining based flow cytometry; type: functional, Lung
[24] = tested on: NCI-H460; experiment: Potentiation of CDDP-induced apoptosis in human NCI-H460 cells assessed as early apoptotic cells at 2 uM measured after 48 hrs by annexin-V/PI staining based flow cytometry; type: functional, Lung
[25] = tested on: NCI-H460; experiment: Induction of apoptosis in human CDDP-resistant NCI-H460 cells assessed as early apoptotic cells at 10 uM after 48 hrs by annexin-V/PI staining based flow cytometry (reference value: 0.03%); type: functional, Lung
[26] = tested on: NCI-H460; experiment: Induction of apoptosis in human CDDP-resistant NCI-H460 cells assessed as necrotic cells at 10 uM after 48 hrs by annexin-V/PI staining based flow cytometry (reference value: 0.03%); type: functional, Lung

**Q.** `O=C1COc2c(CCNCCN(C(=O)CCNCCc3ccc(Cl)c(Cl)c3)C3CCCCC3)ccc(O)c2N1` was tested. Which Activity [1] did it give?
**A.** Active

**Q.** What about the inhibition [2] of the same compound?
**A.** Active

**Q.** And the inhibition [3]?
**A.** Active

**Q.** What about the Activity [4] of the same compound?
**A.** Active

**Q.** Which Activity [5] does the source give for `CCC1=C[C@@H]2CN(C1)Cc1c([nH]c3ccccc13)[C@@](C(=O)OC)(c1cc3c(cc1OC)N(C)[C@H]1[C@@](O)(C(=O)OC)[C@H](OC(C)=O)[C@]4(CC)C=CCN5CC[C@]31[C@@H]54)C2` here?
**A.** Dose-Dependent Effect

**Q.** What about the Activity [6] of the same compound?
**A.** Dose-Dependent Effect

**Q.** Which Activity [5] does the source give for `CC[C@]1(O)C[C@H]2CN(CCc3c([nH]c4ccccc34)[C@@](C(=O)OC)(c3cc4c(cc3OC)N(C=O)[C@H]3[C@@](O)(C(=O)OC)[C@H](OC(C)=O)[C@]5(CC)C=CCN6CC[C@]43[C@@H]65)C2)C1` here?
**A.** Dose-Dependent Effect

**Q.** And the Activity [6]?
**A.** Dose-Dependent Effect

**Q.** With `CCN(C(=O)CO)[C@H]1CN(/C(=N\C#N)Nc2cccc(OC(F)F)c2)N=C1c1ccc(Cl)c(Cl)c1` as the compound, how does the Activity [7] read?
**A.** 84.74%

**Q.** And the Activity [8]?
**A.** inactive

**Q.** And the Activity [9]?
**A.** 0.04%

**Q.** What about the Activity [10] of the same compound?
**A.** 0.26%

**Q.** What about the viability at 2 µM [11] of the same compound?
**A.** 0.5%

**Q.** And the viability at 10 µM [12]?
**A.** 97.6%

**Q.** What about the Activity [13] of the same compound?
**A.** 5.21%

**Q.** And the Activity [14]?
**A.** inactive

**Q.** What about the Activity [15] of the same compound?
**A.** 19.75%

**Q.** And the viability at 2 µM [16]?
**A.** 8.94%

**Q.** What about the Activity [17] of the same compound?
**A.** inactive

**Q.** What about the Activity [18] of the same compound?
**A.** 2.08%

**Q.** And the Activity [19]?
**A.** 0.03%

**Q.** And the viability at 10 µM [20]?
**A.** 85.2%

**Q.** What about the Activity [21] of the same compound?
**A.** inactive

**Q.** What about the Activity [22] of the same compound?
**A.** 7.55%

**Q.** And the Activity [23]?
**A.** 66.1%

**Q.** What about the Activity [24] of the same compound?
**A.** 14.7%

**Q.** And the Activity [25]?
**A.** 1.53%

**Q.** And the Activity [26]?
**A.** 4.72%

**Q.** `CC(=O)O[C@H]1C(=O)[C@@]2(C)[C@H]([C@H](OC(=O)c3ccccc3)[C@]3(O)C[C@H](OC(=O)[C@H](O)[C@@H](NC(=O)c4ccccc4)c4ccccc4)C(C)=C1C3(C)C)[C@]1(OC(C)=O)CO[C@@H]1C[C@@H]2O` was tested. Which Activity [5] did it give?
**A.** Dose-Dependent Effect

**Q.** What about the Activity [6] of the same compound?
**A.** Dose-Dependent Effect
